Laboratory results as given in ChEMBL document CHEMBL1154447, “Synthesis, antimicrobial activity, pharmacophore analysis of some new 2-(substitutedphenyl/benzyl)-5-[(2-benzofuryl)carboxamido]benzoxazoles” (2008).
Values after ≈ are worked out from the molar mass of the structure shown.

Assays:
Assay type in all cases: functional
Escherichia coli [1] = assay: Antibacterial activity against Escherichia coli isolate containing extended spectrum beta lactamase after 24 hrs by twofold serial dilution technique
Method in brief: (§1)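 Broth microdilution in Mueller-Hinton broth. Isolates were subcultured overnight on MHA at 37 °C and passaged at least twice. McFarland 0.5 cultures […] were diluted to 10⁵ cfu/ml, giving 10⁴ cfu/ml per well, over two-fold compound dilutions. Plates were incubated at 37 °C in a humid chamber for 24 h. MIC was the lowest concentration completely inhibiting macroscopic growth. Triplicate per run.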

Candida albicans [2] = assay: Antifungal activity against Candida albicans ATCC 10231 after 48 hrs by twofold serial dilution technique; conditions: ATCC 10231, 48 h
Method in brief: (§2)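 Yeasts were subcultured on SDA at 35 °C for 24-48 h and passaged twice. Broth microdilution followed CLSI M27-A in RPMI-1640 with L-glutamine, MOPS-buffered to pH 7. Inoculum was McFarland 0.5 (10⁶ cfu/ml) diluted to 10⁴ cfu/ml, giving 10³ cfu/ml per well. Incubated at 35 °C in a humid chamber and read at 48 h as the lowest concentration with no macroscopic growth. Triplicate per run.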

Escherichia coli [3] = assay: Antibacterial activity against Escherichia coli ATCC 25922 after 24 hrs by twofold serial dilution technique; method in brief: as §1
Pseudomonas aeruginosa [4] = assay: Antibacterial activity against Pseudomonas aeruginosa […] after 24 hrs by twofold serial dilution technique; method in brief: as §1
Candida albicans [5] = assay: Antifungal activity against biofilm-positive Candida albicans isolate after 48 hrs by twofold serial dilution technique; method in brief: as §2
Bacillus subtilis [6] = assay: Antibacterial activity against ceftriaxone-resistant Bacillus subtilis isolate after 24 hrs by twofold serial dilution technique
Method in brief: (§3)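 Broth microdilution in Mueller-Hinton broth. Strains were subcultured overnight on MHA at 37 °C and passaged at least twice. McFarland 0.5 cultures […] were diluted to 10⁵ cfu/ml, giving 10⁴ cfu/ml per well, against two-fold dilutions from 1000 to 0.06. Solvent and medium controls were included. Plates were held at 37 °C in a humid chamber for 24 h, in triplicate. MIC is the lowest concentration with no macroscopic growth.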

Bacillus subtilis [7] = assay: Antibacterial activity against Bacillus subtilis ATCC 6633 after 24 hrs by twofold serial dilution technique; method in brief: as §3
Klebsiella pneumoniae [8] = assay: Antibacterial activity against Klebsiella pneumoniae RSHM 574 after 24 hrs by twofold serial dilution technique; method in brief: as §1
Klebsiella pneumoniae [9] = assay: Antibacterial activity against Klebsiella pneumoniae isolate containing extended spectrum beta lactamase after 24 hrs by twofold serial dilution technique; method in brief: as §1
Pseudomonas aeruginosa [10] = assay: Antibacterial activity against gentamicin-resistant Pseudomonas aeruginosa isolate after 24 hrs by twofold serial dilution technique; method in brief: as §3
Pichia kudriavzevii = assay: Antifungal activity against Candida krusei ATCC 6258 after 48 hrs by twofold serial dilution technique; conditions: ATCC 6258, 48 h; method in brief: as §2
Staphylococcus aureus [11] = assay: Antibacterial activity against Staphylococcus aureus ATCC 25923 after 24 hrs by twofold serial dilution technique; method in brief: as §1
Staphylococcus aureus [12] = assay: Antibacterial activity against methicillin-resistant Staphylococcus aureus isolate after 24 hrs by twofold serial dilution technique; method in brief: as §3

| Compound | MIC (Escherichia coli [1]) [µg/mL] | MIC (Candida albicans [2]) [µg/mL] | MIC (Escherichia coli [3]; ATCC 25922, 24 h) [µg/mL] | MIC (Pseudomonas aeruginosa [4]) [µg/mL] | MIC (Candida albicans [5]) [µg/mL] | MIC (Bacillus subtilis [6]) [µg/mL] | MIC (Bacillus subtilis [7]; ATCC 6633, 24 h) [µg/mL] | MIC (Klebsiella pneumoniae [8]) [µg/mL] | MIC (Klebsiella pneumoniae [9]) [µg/mL] | MIC (Pseudomonas aeruginosa [10]) [µg/mL] | MIC (Pichia kudriavzevii) [µg/mL] | MIC (Staphylococcus aureus [11]; ATCC 25923, 24 h) [µg/mL] | MIC (Staphylococcus aureus [12]) [µg/mL] | MIC (Escherichia coli [3]) [µg/mL] | MIC (Bacillus subtilis [7]) [µg/mL] | MIC (Staphylococcus aureus [11]) [µg/mL] |
| --- | --- | --- | --- | --- | --- | --- | --- | --- | --- | --- | --- | --- | --- | --- | --- | --- |
| O=C(Nc1ccc2oc(-c3ccccc3Br)nc2c1)c1cc2ccccc2o1 | 125 (≈ 289 µM) | 62.5 (≈ 144 µM) | 62.5 (≈ 144 µM) | 62.5 (≈ 144 µM) | 62.5 (≈ 144 µM) | 125 (≈ 289 µM) | 500 (≈ 1150 µM) | 62.5 (≈ 144 µM) | 125 (≈ 289 µM) | 62.5 (≈ 144 µM) | 250 (≈ 577 µM) | 125 (≈ 289 µM) | 31.2 (≈ 72.1 µM) | – | – | – |
| C[C@@H]1[C@H](O)[C@@H](C)/C=C/C=C/C=C/C=C/C=C/C=C/C=C/[C@H](O[C@@H]2O[C@H](C)[C@@H](O)[C@H](N)[C@@H]2O)C[C@@H]2O[C@](O)(C[C@@H](O)C[C@@H](O)[C@H](O)CC[C@@H](O)C[C@@H](O)CC(=O)O[C@H]1C)C[C@H](O)[C@H]2C(=O)O [AMPHOTERICIN B] | – | 0.48 (≈ 0.519 µM) | – | – | 0.24 (≈ 0.26 µM) | – | – | – | – | – | 1.9 (≈ 2.06 µM) | – | – | – | – | – |
| O=C(Nc1ccc2oc(Cc3ccc(F)cc3)nc2c1)c1cc2ccccc2o1 | 125 (≈ 324 µM) | 62.5 (≈ 162 µM) | 62.5 (≈ 162 µM) | 62.5 (≈ 162 µM) | 62.5 (≈ 162 µM) | 125 (≈ 324 µM) | 125 (≈ 324 µM) | 62.5 (≈ 162 µM) | 125 (≈ 324 µM) | 125 (≈ 324 µM) | 250 (≈ 647 µM) | 125 (≈ 324 µM) | 62.5 (≈ 162 µM) | – | – | – |
| CC1(C)S[C@@H]2[C@H](NC(=O)[C@H](N)c3ccccc3)C(=O)N2[C@H]1C(=O)O.O.O.O [AMPICILLIN TRIHYDRATE] | > 15.6 | – | 3.9 | > 500 | – | 0.48 | 0.48 | 0.48 | 15.6 | > 500 | – | 0.48 | 1.9 | – | – | – |
| Cc1ccc(Cc2nc3cc(NC(=O)c4cc5ccccc5o4)ccc3o2)cc1 | 125 (≈ 327 µM) | 62.5 (≈ 163 µM) | 62.5 (≈ 163 µM) | 62.5 (≈ 163 µM) | 62.5 (≈ 163 µM) | 125 (≈ 327 µM) | 125 (≈ 327 µM) | 62.5 (≈ 163 µM) | 125 (≈ 327 µM) | 125 (≈ 327 µM) | 250 (≈ 654 µM) | 125 (≈ 327 µM) | 62.5 (≈ 163 µM) | – | – | – |
| CC(C)(C)c1ccc(-c2nc3cc(NC(=O)c4cc5ccccc5o4)ccc3o2)cc1 | 125 (≈ 305 µM) | 62.5 (≈ 152 µM) | 62.5 (≈ 152 µM) | 62.5 (≈ 152 µM) | 62.5 (≈ 152 µM) | 125 (≈ 305 µM) | 125 (≈ 305 µM) | 62.5 (≈ 152 µM) | 125 (≈ 305 µM) | 125 (≈ 305 µM) | 125 (≈ 305 µM) | 125 (≈ 305 µM) | 62.5 (≈ 152 µM) | – | – | – |
| GENTAMICIN | 15.6 | – | – | 31.2 | – | 0.12 | – | 0.24 | 7.8 | 62.5 | – | – | 7.8 | 0.48 | 0.24 | 0.48 |
| OC(Cn1cncn1)(Cn1cncn1)c1ccc(F)cc1F [FLUCONAZOLE] | – | 1.9 (≈ 6.2 µM) | – | – | 0.48 (≈ 1.57 µM) | – | – | – | – | – | 15.6 (≈ 51 µM) | – | – | – | – | – |
